Assay results reported in ChEMBL document CHEMBL4825779, “Sulfur Analogues of Tyrosine in the Development of Triazene Hybrid Compounds: A New Strategy against Melanoma” (ACS Med Chem Lett, 2021).

B1: Tyrosinase (Agaricus bisporus) (protein)
chain: MSLIATVGPTGGVKNRLNIVDFVKNEKFFTLYVRSLELLQAKEQHDYSSFFQLAGIHGLPFTEWAKERPSMNLYKAGYCTHGQVLFPTWHRTYLSVLEQILQGAAIEVAKKFTSNQTDWVQAAQDLRQPYWDWGFELMPPDEVIKNEEVNITNYDGKKISVKNPILRYHFHPIDPSFKPYGDFATWRTTVRNPDRNRREDIPGLIKKMRLEEGQIREKTYNMLKFNDAWERFSNHGISDDQHANSLESVHDDIHVMVGYGKIEGHMDHPFFAAFDPIFWLHHTNVDRLLSLWKAINPDVWVTSGRNRDGTMGIAPNAQINSETPLEPFYQSGDKVWTSASLADTARLGYSYPDFDKLVGGTKELIRDAIDDLIDERYGSKPSSGARNTAFDLLADFKGITKEHKEDLKMYDWTIHVAFKKFELKESFSLLFYFASDGGDYDQENCFVGSINAFRGTAPETCANCQDNENLIQEGFIHLNHYLARDLESFEPQDVHKFLKEKGLSYKLYSRGDKPLTSLSVKIEGRPLHLPPGEHRPKYDHTQARVVFDDVAVHVIN

How the values were obtained:
[1] = Cytotoxicity against human MNT-1 cells assessed as reduction in cell viability incubated for 72 hrs by MTS assay; assay type: functional, cell-based; conditions: MNT-1, 72 h
Method in brief: (§1)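 Cell lines: MNT-1 and A375 (human melanoma), B16F10 (murine melanoma) and HaCaT (human keratinocytes). Compounds incubated with cells for 72 h; IC50 reported in μM.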

[2] = test system: B16-F10; assay: Cytotoxicity against mouse B16-F10 cells assessed as reduction in cell viability incubated for 72 hrs by MTS assay; assay type: functional, cell-based; conditions: B16-F10, 72 h; method in brief: as §1
[3] = test system: HaCaT; assay: Cytotoxicity against human HaCaT cells assessed as reduction in cell viability incubated for 72 hrs by MTS assay; assay type: cell-based; method in brief: as §1
[4] = 1-Octanol/phosphate buffer apparent partition coefficient, logP of the compound measured after 30 mins by HPLC analysis; assay type: physicochemical
[5] = Half life of the compound in PBS buffer at pH 7.4 by HPLC analysis; assay type: physicochemical
Method in brief: (§2)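 Stability run at 37 °C in PBS pH 7.4 or 80% human plasma. HPLC followed loss of parent and appearance of hydrolysis products over at least 3 half-lives. Decay fitted pseudo-first-order: kobs taken as the slope of ln(concentration) vs time, and t1/2 calculated from kobs.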

[6] = Half life in 80% human plasma by HPLC analysis; assay type: ADME, cell-free; method in brief: as §2
[7] = target: T1, Tyrosinase (Agaricus bisporus, UniProt O42713); assay: Substrate activity at mushroom tyrosinase assessed as half-life of the compound by HPLC analysis; assay type: ADME
T1 sequence (O42713 whole entry): B1 chain
Method in brief: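 Incubated with mushroom tyrosinase at 100 units/mL. Reaction followed by HPLC to derive substrate half-life (min).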

[8] = test system: A-375; assay: Cytotoxicity against human A-375 cells assessed as reduction in cell viability incubated for 72 hrs by MTS assay; assay type: functional, cell-based; conditions: A-375, 72 h; method in brief: as §1
[9] = Haemolytic activity against human erythrocytes at 0.2 to 400 uM after 1 hr; assay type: ADME, cell-based, Erythrocyte; conditions: dose 0.2-400 µM, read-out: Activity
Method in brief: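 Human red blood cells exposed to compound at 0.2 to 400 μM for 1 h at 37 °C. Read-out: percentage hemolysis.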

[10] = Toxicity in BALB/c mouse assessed as liver tissue index at 12 mg/kg, iv administered 3 times for 1 week and measured at 2 days post-last injection (reference value: 22 +/-1); assay type: organism-based; conditions: in vivo, 216 h, time 9 day
[11] = Toxicity in BALB/c mouse assessed as spleen tissue index at 12 mg/kg, iv administered 3 times for 1 week and measured at 2 days post-last injection (reference value: 6 +/-1); assay type: organism-based; conditions: in vivo, 216 h, time 9 day
[12] = Toxicity in BALB/c mouse assessed as kidney tissue index at 12 mg/kg, iv administered 3 times for 1 week and measured at 2 days post-last injection (reference value: 13 +/-1); assay type: organism-based; conditions: in vivo, 216 h, time 9 day
[13] = Toxicity in BALB/c mouse assessed as lung tissue index at 12 mg/kg, iv administered 3 times for 1 week and measured at 2 days post-last injection (reference value: 8 +/-1); assay type: organism-based; conditions: in vivo, 216 h, time 9 day
[14] = Toxicity in BALB/c mouse assessed as heart tissue index at 12 mg/kg, iv administered 3 times for 1 week and measured at 2 days post-last injection (reference value: 7 +/-1); assay type: organism-based; conditions: in vivo, 216 h, time 9 day
[15] = Selectivity index, ratio of IC50 for human HaCaT cells to IC50 for human MNT-1 cells by MTS assay
[16] = Selectivity index, ratio of IC50 for human HaCaT cells to IC50 for mouse B16-F10 cells by MTS assay; assay type: toxicity; conditions: HaCaT cells and B16-F10 cells, read-out: Ratio IC50
Method in brief: (§3)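 Human HaCaT keratinocytes and the melanoma line (human A375 or murine B16F10) were each incubated with compound for 72 h, and IC50 was determined in each line. Selectivity index is HaCaT IC50 divided by melanoma-line IC50.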

[17] = Hepatotoxicity in BALB/c mouse assessed as gamma-GT level in plasma at 12 mg/kg, iv administered 3 times for 1 week and measured at 2 days post-last injection (reference value: 47 +/-9 U/L); assay type: toxicity, organism-based; conditions: in vivo, 216 h, time 9 day
Method in brief: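 BALB/c mice dosed intravenously at 12 mg/kg, 3 times per week for 1 week. Vehicle: PBS plus Cremophor (5% p/v); controls received vehicle only. Behaviour checked daily. Animals killed 2 days after the last injection; blood collected for γ-GT, and organs weighed for tissue index.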

[18] = Selectivity index, ratio of IC50 for human HaCaT cells to IC50 for human cells by MTS assay
[19] = Hepatotoxicity in rat liver microsomes assessed as GSH depletion measured after 180 mins by Ellman's method; assay type: toxicity, Microsome; conditions: 3 h
[20] = Drug metabolism in rat liver microsomes assessed as CYP450-mediated o-quinone formation measured after 3 hrs by HPLC analysis; assay type: ADME, Microsome
[21] = target: T1, Tyrosinase; assay: Drug metabolism assessed as mushroom tyrosinase-mediated drug oxidation by measuring dihydroxylated metabolite formation with m/z 408 by mass spectrometry; assay type: ADME
[22] = target: T1, Tyrosinase; assay: Drug metabolism assessed as mushroom tyrosinase-mediated drug oxidation by measuring dihydroxylated metabolite formation with m/z 410 by mass spectrometry; assay type: ADME
[23] = Selectivity index, ratio of IC50 for human HaCaT cells to IC50 for human A-375 cells by MTS assay; method in brief: as §3
[24] = target: T1, Tyrosinase; assay: Drug metabolism assessed as mushroom tyrosinase-mediated drug oxidation by measuring dihydroxylated metabolite formation with m/z 344 by mass spectrometry; assay type: ADME
[25] = target: T1, Tyrosinase; assay: Drug metabolism assessed as mushroom tyrosinase-mediated drug oxidation by measuring compound 18c formation measured after 0.5 to 4 mins by HPLC analysis; assay type: ADME; conditions: time 0.5-4 min
[26] = target: T1, Tyrosinase; assay: Drug metabolism assessed as mushroom tyrosinase-mediated drug oxidation by measuring 3-(4-cyanophenyl)-N-(2-(3,4-dioxocyclohexa-1,5-dienylthio)ethyl)-1-methyltriaz-2-ene-1-carboxamide formation measured after 2 hrs by HPLC analysis; assay type: ADME
[27] = substrate: CCOC(=O)c1ccc(/N=N/N(C)C(=O)NCCSc2ccc(O)cc2)cc1; assay: (§4) Substrate activity at mushroom tyrosinase assessed as Km by Michaelis-Menten based analysis; assay type: ADME, Agaricus bisporus
[28] = substrate: CN(/N=N/c1ccc(C#N)cc1)C(=O)NCCSc1ccc(O)cc1; assay: as §4; assay type: ADME, Agaricus bisporus
[29] = substrate: Cc1ccc(/N=N/N(C)C(=O)NCCSc2ccc(O)cc2)cc1; assay: as §4; assay type: ADME, Agaricus bisporus

Molecule	IC50 [1] [µM]	IC50 [2] [µM]	IC50 [3] [µM]	half-life [5] [h]	half-life [6] [h]	half-life [7] [min]	IC50 [8] [µM]	Ratio IC50 [15]	selectivity ratio [16]	Ratio IC50 [23]	also measured
CN=NNc1ccc(C#N)cc1	> 60	> 60	> 60	–	–	–	–	–	–	–	–
CCOC(=O)c1ccc(/N=N/N(C)C(=O)NCCSc2ccc(O)cc2)cc1	49.4	51	> 100	> 240	30.5	3.7	43.8	2	2	–	logD at 0.5 h [4]: 4.08; hemolysis at 1 h, up to 400 µM [9]: < 1%; Activity_index [10]: 22; Activity_index [11]: 6; Activity_index [12]: 13; Activity_index [13]: 8; Activity_index [14]: 7; Activity [17]: 57 U/L; Ratio IC50 [18]: 2
CN(/N=N/c1ccc(Br)cc1)C(=O)NCCSc1ccc(O)cc1	> 75	> 75	> 150	> 240	105	0.5	–	2	2	–	logD at 0.5 h [4]: 3.95; Activity [19]: Non-Toxic; Drug metabolism [20]: Metabolite_Notdetected; Ratio IC50 [18]: 2
CCOC(=O)c1ccc(/N=N/NC)cc1	> 60	> 60	> 60	–	–	–	–	–	–	–	–
CN(/N=N/c1ccc(Br)cc1)C(=O)CCSc1ccc(O)cc1	> 75	> 75	–	106	8.3	2.1	55	2	2	2	Drug metabolism [21]: Metabolite_Detected; Drug metabolism [22]: Metabolite_Detected
CC(=O)c1ccc(/N=N/N(C)C(=O)CCSc2ccc(O)cc2)cc1	> 75	> 75	–	139	4.9	–	> 75	2	2	2	–
Cn1nnc2c(C(N)=O)ncn2c1=O [TEMOZOLOMIDE]	> 75	> 75	> 75	–	–	–	> 75	–	–	–	–
Cc1ccc(/N=N/N(C)C(=O)CCSc2ccc(O)cc2)cc1	–	> 75	45.8	101	8.7	2.3	47	2	2	<1	Drug metabolism [24]: Metabolite_Detected
CN/N=N/c1ccc(Br)cc1	> 60	> 60	> 60	–	–	–	–	–	–	–	–
CN(/N=N/c1ccc(C#N)cc1)C(=O)NCCSc1ccc(O)cc1	> 75	> 75	> 150	> 240	74	0.5	–	2	2	–	logD at 0.5 h [4]: 3.49; Drug metabolism [25]: Metabolite_Detected; Drug metabolism [26]: Metabolite_Notdetected; Ratio IC50 [18]: 2
CN(/N=N/c1ccc(C#N)cc1)C(=O)CCSc1ccc(O)cc1	> 75	> 75	–	86.4	2.99	–	> 75	2	2	2	–
CN(/N=N/c1ccc(Cl)cc1)C(=O)CCSc1ccc(O)cc1	–	> 75	> 75	–	–	–	> 75	2	2	2	–
CCOC(=O)c1ccc(/N=N/N(C)C(=O)CCSc2ccc(O)cc2)cc1	> 75	> 75	–	130	6.57	–	61	2	2	2	–
CN=NNc1ccc(C(C)=O)cc1	> 75	> 75	> 130	–	–	–	–	–	–	–	–
Cc1ccc(/N=N/N(C)C(=O)NCCSc2ccc(O)cc2)cc1	74.1	78.3	> 130	> 240	88.5	1.9	–	2	2	–	logD at 0.5 h [4]: 4.21; Ratio IC50 [18]: 2
NCCSc1ccc(O)cc1	42.8	> 75	> 125	–	–	–	–	>=3	–	–	–
CC(=O)c1ccc(/N=N/N(C)C(=O)NCCSc2ccc(O)cc2)cc1	> 75	> 75	> 150	> 240	61.6	1	–	2	2	–	logD at 0.5 h [4]: 3.44; Ratio IC50 [18]: 2
B1	–	–	–	–	–	–	–	–	–	–	Km [27]: 64 µM; Km [28]: 64 µM; Km [29]: 64 µM
